{"data": "Measured values gathered from unrelated publications", "cell line": "MDA-MB-468", "effect on": "cell growth or viability", "note": "Each line is one published result; the experiments were not run side by side."}
{"SMILES": "Oc1ccc(N=Nc2ccccc2)c2ccccc12", "method": "MTT", "IC50": "4.9 µM"}
{"SMILES": "O=S(=O)(NN=Cc1cn(CCN2CCOCC2)c2ccccc12)c1ccc(Cl)cc1", "method": "MTT", "time": "48 h", "IC50": "8.2 µM"}
{"SMILES": "N=C(N)c1ccc(-c2ccc(-c3ccccc3)o2)cc1", "method": "MTT", "IC50": "0.66 µM"}
{"SMILES": "O=C(CSc1nc2ccc(N=Cc3ccc(Sc4nnnn4-c4ccccc4)o3)cc2s1)N1CCOCC1", "method": "MTT", "time": "48 h", "IC50": "26.9 µM"}
{"SMILES": "CN(C)c1ccc(/C=C/c2ccnc3ccc4ccccc4c23)cc1", "method": "MTT", "IC50": "0.12 µM"}
{"SMILES": "CCc1ccc(N2NC(=O)/C(=C/c3ccc(-c4ccc(S(=O)(=O)Nc5nccs5)cc4)o3)C2=O)cc1", "method": "MTT", "time": "48 h", "IC50": "44 µM"}
{"SMILES": "CC1=CC(=C(c2ccc(N)c(C)c2)c2ccc(N)c(C)c2)C=CC1=N", "method": "MTT", "IC50": "3.1 µM"}
{"SMILES": "COc1ccc(Br)cc1/C=C/C(=O)c1ccc(NC(C)=O)cc1", "method": "MTT", "time": "48 h", "IC50": "2.4 µM"}
{"SMILES": "O=S(=O)(NN=Cc1cn(CCN2CCOCC2)c2ccccc12)c1cccc2ncccc12", "method": "MTT", "time": "48 h", "IC50": "32.2 µM"}
{"SMILES": "Nc1ccc2cc3[nH]c4cc(N)ccc4c3nc2c1", "method": "MTT", "IC50": "0.11 µM"}
{"SMILES": "CC(C)(C)c1ccc(S(=O)(=O)NN=Cc2cn(CCN3CCOCC3)c3ccccc23)cc1", "method": "MTT", "time": "48 h", "IC50": "29.6 µM"}
{"SMILES": "Nc1nc(Nc2ccc(S(N)(=O)=O)cc2)sc1C(=O)c1cccc(F)c1", "method": "MTT", "time": "72 h", "IC50": "0.85 µM"}
{"SMILES": "O=[N+]([O-])c1ccc(S(=O)(=O)NN=Cc2cn(CCN3CCOCC3)c3ccccc23)cc1", "method": "MTT", "time": "48 h", "IC50": "37.1 µM"}
{"SMILES": "CC(=O)Nc1nc(C)c(-c2csc(Nc3ccccc3)n2)s1", "method": "MTT", "time": "72 h", "IC50": "11.1 µM"}
{"SMILES": "O=S(=O)(NN=Cc1cn(CCN2CCOCC2)c2ccccc12)c1ccc(F)cc1", "method": "MTT", "time": "48 h", "IC50": "15 µM"}
{"SMILES": "O=C(/C=C/c1ccccc1)c1ccccc1", "method": "resazurin", "time": "72 h", "IC50": "> 50 µM"}
{"SMILES": "COc1ccc(/C=C/C(=O)c2cc(Br)ccc(=O)c2O)cc1", "method": "MTT", "time": "48 h", "IC50": "6.3 µM"}
{"SMILES": "Cc1ccccc1Sc1cc2ccccc2c2ccccc12", "method": "MTT", "IC50": "29 µM"}
{"SMILES": "COc1cc(/C=C2\\SC(=O)NC2=O)ccc1OCc1ccc(Cl)cc1Cl", "method": "MTT", "time": "72 h", "IC50": "64.1 µM"}
{"SMILES": "O=S(=O)(Cc1ccccc1)NN=Cc1cn(CCN2CCOCC2)c2ccccc12", "method": "MTT", "time": "48 h", "IC50": "50.6 µM"}
